PAD4 FP inh = blocks human protein arginine deiminase 4. Q9UM07. recombinant PAD4, RCA probe fluorescence polarization. AID 485272. inhibition, % at 6.36 µM. actives 0.41% (n = 330,000);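 active = percent inhibition above a cutoff equal to the mean of all tested compounds plus 3 SD, cut at about 15% in these data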;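 also: 0% = PAD4 with RCA probe and DMSO and 100% = probe without PAD4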
UCH37 DUB inh = inhibitors of human deubiquitinating enzyme UCH37; AID 588478; purified proteasome/UCH37, Ub-AMC cleavage fluorescence; inhibition, % (no concentration beside the values); actives 0.33% (n = 330,000);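 active = mean inhibition over replicate wells above about 20%, limit read from the data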;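 also: 0% = compound-free wells with enzyme and 100% = wells lacking proteasome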
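system = Proteasome-associated human UCH37 deubiquitinase | amount = 0.15 nM proteasome as dispensed | medium = pH 7.4 Tris-HCl (50 mM) with ovalbumin, ATP-MgCl2, DTT | incubation = 30 min preincubation with enzyme, 25 min cleavage at room temperature | detection = AMC fluorescence 355/460 nm | read-out basis = percent inhibition | controls = no-proteasome and no-compound wells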
TDP2 inh = TDP2 (human) inhibition, absorbance primary screen | inhibition, % at 12.8 µM | O95551 | actives 0.34% (n = 370,000) | AID 720702 | recombinant TDP2, T5PNP hydrolysis, p-nitrophenol absorbance 415 nm;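 active = inhibition above the mean of all tested compounds plus 3 SD, set per campaign, cut at about 25% in these data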;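 also: 0% = DMSO with enzyme and 100% = buffer with substrate but no TDP2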
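test system = human TDP2 enzyme | input = TDP2 enzyme at 120 nM final | medium = 50 mM Tris-HCl pH 7.5 with Mg2+, KCl, DTT, BSA | also added = T5PNP substrate, 5 mM | times = 2 h at 37 °C | technique = epi absorbance | benchmarks = high control without enzyme, low control DMSO plus TDP2 | replication = each compound tested once, singlicate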
Fh CTSL1 inh = counter-screen for PFM18AAP inhibitors: inhibitors of F. hepatica cathepsin L1 | recombinant F. hepatica cathepsin L1, Z-Leu-Arg-MCA fluorescence | inhibition, % at 5.96 µM | actives 0.49% (n = 300,000) | AID 1906;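 active = inhibition above the mean of all tested compounds plus 3 SD, set per screening campaign, cut at about 17% in these data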;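 also: 0% = plate median of test compound wells and 100% = 1 µM Z-Phe-Ala-diazomethylketone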
HKDC1 inhibitor = HKDC1 (human) hexokinase inhibition | AID 493160 | recombinant HKDC1, G6PDH/diaphorase resazurin coupled fluorescence | inhibition, % at 20 µM | actives 0.16% (n = 340,000) | Q2TB90;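 active = inhibition above about 35% when tested at 20 µM, limit read from the data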;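 also: plate controls were DMSO wells with enzyme for no effect and DMSO wells lacking enzyme for full effect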
Target sequence (Q2TB90 whole entry, looked up): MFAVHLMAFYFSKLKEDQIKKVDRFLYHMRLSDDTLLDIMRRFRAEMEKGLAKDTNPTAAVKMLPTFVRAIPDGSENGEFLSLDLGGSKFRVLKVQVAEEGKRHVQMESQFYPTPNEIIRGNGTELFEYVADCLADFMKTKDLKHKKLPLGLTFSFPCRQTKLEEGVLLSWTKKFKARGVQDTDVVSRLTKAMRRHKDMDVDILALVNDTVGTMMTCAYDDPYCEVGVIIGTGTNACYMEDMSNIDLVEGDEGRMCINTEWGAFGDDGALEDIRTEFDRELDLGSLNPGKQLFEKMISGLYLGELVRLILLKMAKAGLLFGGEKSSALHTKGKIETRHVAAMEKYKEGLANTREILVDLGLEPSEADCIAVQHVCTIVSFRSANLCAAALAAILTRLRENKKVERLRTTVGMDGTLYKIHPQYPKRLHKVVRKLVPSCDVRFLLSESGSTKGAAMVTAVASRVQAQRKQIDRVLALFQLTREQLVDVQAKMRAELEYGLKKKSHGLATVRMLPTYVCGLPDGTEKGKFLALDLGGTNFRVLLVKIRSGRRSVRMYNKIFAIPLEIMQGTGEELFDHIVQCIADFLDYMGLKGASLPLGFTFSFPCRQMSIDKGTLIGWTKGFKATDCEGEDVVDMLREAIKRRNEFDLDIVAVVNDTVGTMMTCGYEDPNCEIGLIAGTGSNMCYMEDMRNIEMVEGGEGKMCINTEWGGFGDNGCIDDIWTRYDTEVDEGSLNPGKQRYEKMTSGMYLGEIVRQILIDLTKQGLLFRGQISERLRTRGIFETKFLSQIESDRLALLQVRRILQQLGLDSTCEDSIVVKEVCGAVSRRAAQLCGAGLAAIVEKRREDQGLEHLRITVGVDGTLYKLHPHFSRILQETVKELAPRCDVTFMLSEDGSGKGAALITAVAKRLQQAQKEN
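Test system: recombinant HKDC1 (HK5) hexokinase enzyme, produced in-house; Amount: enzyme 5 µg/mL final; Buffer or medium: Tris pH 8.0 buffer with MgCl2, Tween-20, BSA, BME; Reagent: glucose and ATP substrates; Doses: 20 µM test compound, 1% DMSO; Incubation: 90 min reaction incubation at room temperature, dark; Detection: resorufin fluorescence at 613 nm.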
GSTO1 inh = GSTO1 inhibition, counter-screen for RBBP9 inhibitors. actives 1.1% (n = 300,000). inhibition, % at 5.96 µM. AID 1974. recombinant GSTO1, activity-based probe fluorescence polarization;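 active = inhibition above the campaign mean inhibition plus 3 SD, cut at about 35% in these data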;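 also: 0% = GSTO1-1 with DMSO and 100% = wells lacking GSTO1-1 enzyme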
GSTO1 inh conf = confirmation of human GSTO1 inhibitors; shares compounds with GSTO1 inh; recombinant GSTO1, probe fluorescence polarization; inhibition, % at 5.96 µM; actives 54% (n = 2,400);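 active = inhibition above the primary screen's cutoff, its mean inhibition plus 3 SD, cut at about 35% in these data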;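 also: loss of polarization as inhibitors block binding of rhodamine sulfonate ester activity probe; 0% = GSTO1 with DMSO and 100% = wells lacking GSTO1 enzyme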
PAD4 confirm = PAD4 (human) inhibition, confirmed; shares compounds with PAD4 FP inh; recombinant PAD4, RCA probe fluorescence polarization; inhibition, % at 6.36 µM; actives 28% (n = 1,200); AID 488796;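 active = mean inhibition across replicates above the hit cutoff set by the earlier primary screen, cut at about 15% in these data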;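 also: inhibitors block active-site labeling by the probe so polarization falls; 0% = PAD4 with probe and DMSO and 100% = probe without PAD4 enzyme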
HKDC1 act conf2 = confirmation of human HKDC1 activators | actives 14% (n = 740) | recombinant HKDC1, G6PDH/diaphorase resazurin fluorescence; active compounds read low | shares compounds with HKDC1 inhibitor | inhibition, % at 20 µM;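 active = inhibition at or below a set negative limit, negative inhibition meaning the enzyme was activated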
UCH37 reconfirm = confirmation of human UCH37 deubiquitinating enzyme inhibitors; inhibition, % at 20 µM; Proteasome-bound UCH37, Ub-AMC cleavage fluorescence; actives 27% (n = 480); shares compounds with UCH37 DUB inh;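 active = average inhibition over replicates above about 50%, so the earlier screening hit is confirmed, limit read from the data; inactive = the rest, counted as false positives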;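 also: based on cleavage rate fitted by regression over a 30 min kinetic read; 0% = proteasome plus Ub-AMC and 100% = Ub-AMC without proteasome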
TDP2 inh conf = confirmation of human TDP2 inhibitors; shares compounds with TDP2 inh; recombinant human TDP2, absorbance read-out; inhibition, % at 12.8 µM; actives 22% (n = 1,100); AID 743263; in the data active = inhibition above about 25%;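 also: 0% = vehicle with enzyme and 100% = no enzyme buffer only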
Numbers without * were called inactive; i = inactive; x = no result shown. Hits are enriched below; roughly 1.6% of the tested compounds scored in any of these assays.

SMILES | PAD4 FP inh | UCH37 DUB inh | TDP2 inh | Fh CTSL1 inh | HKDC1 inhibitor | GSTO1 inh | GSTO1 inh conf | PAD4 confirm | TDP2 inh conf | others
Cc1ccc(C(=O)CSc2n[nH]c(-c3ccco3)n2)cc1C | -8 | 1 | -2 | 0 | 31 | 4 | x | x | x | HKDC1 act conf2=31
CCN1CCN(C2=C(NS(=O)(=O)c3ccccc3)C(=O)c3ccccc3C2=O)CC1 | -12 | 12 | 28* | 9 | 13 | 49* | 38* | x | 16
O=C1CSC2=NCN(c3ccc4c(c3)OCO4)CN12 | 0 | 2 | 15 | 0 | -3 | 11 | x | x | x
CC(=NNC(=O)CNc1cccc(Cl)c1C)c1cccs1 | x | 6 | x | x | x | x | x | x | x
O=C1C(Cl)=C(NCCN2CCOCC2)C(=O)c2ccccc21 | -15 | 17 | 31* | 12 | 2 | 42* | 6 | x | 9
COc1cccc(C(c2c(C)[nH]n(-c3ccccc3)c2=O)c2c(C)[nH]n(-c3ccccc3)c2=O)c1O | 64* | 3 | 80* | -7 | 3 | 65* | 38* | -3 | 6
Cc1c(NC(=O)C(C)OC(=O)c2ccc([N+](=O)[O-])s2)c(=O)n(-c2ccccc2)n1C (centres undefined) | -10 | 77* | 44* | 28* | -5 | 44* | 13 | x | 32* | UCH37 reconfirm=27
O=C1c2cccc(Cl)c2C(=O)c2c1cccc2N1CCCC1 | -10 | 7 | 26* | -7 | 12 | 44* | 7 | x | 5
CC(=O)Nc1c(O)nc(SCC(=O)Nc2cccc(C)c2)[nH]c1=O | 0 | 1 | 6 | -1 | -3 | -2 | x | x | x
CCOc1ccc(C=NNC(=O)C(C)N(c2ccc(OC)cc2)S(C)(=O)=O)cc1OCC (centres undefined) | x | 2 | x | x | x | x | x | x | x
CCN(CC)c1ccc(/C=C2\C(=O)N(c3nnc(C)c(=O)[nH]3)N=C2C)cc1 | 2 | 3 | 26* | 0 | 12 | 40* | 14 | x | 4
Cc1[nH]n(-c2ccccc2)c(=O)c1C(c1ccc(O)c([N+](=O)[O-])c1)c1c(C)[nH]n(-c2ccccc2)c1=O | 57* | 7 | 89* | 3 | 12 | 59* | 47* | x | 9
COC(=O)CCC(=O)OC1(C)C(=O)C=C2C=C(C3CC3)N(CCCCO)C=C2C1=O (centres undefined) | 2 | 5 | 31* | 5 | 20 | 46* | 9 | x | 13
CC(C)(C)N(Cc1ccccc1)C(=O)c1cccs1 | 2 | 7 | -5 | 2 | 0 | 0 | x | x | x
O=C(Cc1ccccc1Cl)NC1(O)C(=O)c2ccccc2C1=O | 14 | x | 47* | 26* | -5 | 67* | 67* | x | 54*
O=C(NN=c1c(=O)c2ccccc2c1=O)c1ccccc1 | 44* | 79* | 57* | 61* | 7 | 77* | 72* | 45* | 78* | UCH37 reconfirm=77*
COc1cc(C(C(=O)NC2CCCC2)N(Cc2ccco2)C(=O)c2snc(C(N)=O)c2N)cc(OC)c1OC (centres undefined) | 2 | -72 | 1 | -2 | -2 | 4 | x | x | x
COC(=O)C1=C(C)N=c2sc(=Cc3cccs3)c(=O)n2C1c1cccs1 (centres undefined) | x | 1 | x | x | x | x | x | x | x
CCCCNCCOCCOc1ccccc1-c1ccccc1 | 0 | -18 | 12 | 1 | -59 | -1 | x | x | x | HKDC1 act conf2=-7
CCOc1ccc(NC(=S)NC(=O)/C=C/c2ccco2)cc1 | 1 | 3 | 3 | 4 | -6 | 5 | x | x | x
Nc1cccc2nc3ccccc3cc12 | -5 | -123 | x | 0 | -4 | 5 | x | x | x
Cc1cc2c(N)cccc2nn1 | 120* | x | 77* | -3 | 35* | 65* | 110* | -2 | 57* | HKDC1 act conf2=4
CCC(=O)N(C)CCc1cc2c(c(OC)c1C=NNc1ccc(C(=O)O)cc1)OCO2 | x | 8 | x | x | x | x | x | x | x
Cn1c(SCC(=O)Nc2ccc3nc(SCC(=O)N4CCCC4)sc3c2)nnc1-c1ccc(N)cc1 | x | 4 | x | x | 33 | x | x | x | x | HKDC1 act conf2=-29
O=C1C=C(Nc2ccccc2C(=O)O)c2ccccc2C1=O | 18* | 82* | 46* | 29* | 46* | 75* | 88* | 61* | 50* | HKDC1 act conf2=44;UCH37 reconfirm=93*
SMILES | PAD4 FP inh | UCH37 DUB inh | TDP2 inh | Fh CTSL1 inh | HKDC1 inhibitor | GSTO1 inh | GSTO1 inh conf | PAD4 confirm | TDP2 inh conf | others
Nc1ccc2nn(-c3ccc(F)cc3)nc2c1 | -4 | i | 34* | -1 | 7 | 43* | 48* | x | 12
C/C(=C\C(=O)c1cccnc1)Nc1ccc(O)cc1 | 98* | 11 | 27* | 11 | 3 | 38* | 3 | 6 | -4
CC(=NNc1ccc([N+](=O)[O-])cc1)c1ccc(N2CCOCC2)cc1 | x | 2 | x | x | x | x | x | x | x
O=C1c2ccccc2C(=O)C12OC2c1cccc2ccccc12 (centres undefined) | -15 | 24* | 73* | 62* | 13 | 75* | 71* | x | 76*
O=C(O)c1cccc(Nc2cc(Cl)c3nonc3c2[N+](=O)[O-])c1 | -1 | 13 | -24 | 5 | -9 | -9 | x | x | x
O=C(O)C/C(=C\c1ccc(N2CCOCC2)c([N+](=O)[O-])c1)c1nc2ccccc2s1 | -8 | 17 | -8 | 6 | 3 | 1 | x | x | x
Cc1cccc2c1-c1sc(C(=O)Nc3nccs3)cc1CO2 | 1 | -80 | -3 | 4 | -2 | 7 | x | x | x
CCOC(=O)C1CCN(C2=C(NS(=O)(=O)c3ccc(Br)cc3)C(=O)c3ccccc3C2=O)CC1 | -5 | 23* | 30* | 4 | 17 | 45* | 14 | x | 11
COc1cc(Br)c(C(=O)c2nccc3cc(OC)c(OC)cc23)cc1OC | 73* | x | 91* | 103* | 15 | 94* | 90* | 59* | 56*
COc1ccc2ccc3c(c2c1)N=C[C@]1(O3)N(C)c2ccccc2C1(C)C | 53* | -8 | 41* | -4 | 11 | 86* | 4 | 6 | 0
CC[n+]1c(/C=C/Nc2ccccc2)oc2ccc(OC)cc21 | 3 | 0 | 2 | 2 | 4 | -8 | x | x | x
Brc1ccc(C=Nc2nc3ccccc3n2CCN2CCOCC2)cc1 | x | 1 | x | x | x | x | x | x | x
Oc1ccc2ccccc2c1C=Nc1ccc(N2CCOCC2)cc1 | 46* | 6 | 31* | 3 | 25 | 41* | 38* | 1 | 5
